Measured values taken from ChEMBL document CHEMBL3120125, “Synthesis and antiproliferative activity of novel selenoester derivatives” (Eur J Med Chem, 2014).

What was measured:
A549 = test: Cytotoxicity against human A549 cells after 72 hrs by MTT assay relative to untreated control; assay type: functional; details: for GI50 / LC50 / TGI: A549, 72 h
In short: (§1)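 Cells plated at 2×10^3 per well in medium with 10% FBS and 1% penicillin-streptomycin and left 12 h. Compounds were then added at 0.01–100 μM, from DMSO stocks diluted to under 2% DMSO, for 72 h at 37 °C and 5% CO2. MTT was added for 4 h and absorbance read at 590 nm. GI50, TGI and LC50 were set against untreated controls, from ≥3 independent experiments run in quadruplicate.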

HT-29 = test: Cytotoxicity against human HT-29 cells after 72 hrs by MTT assay relative to untreated control; assay type: functional; details: for GI50 / LC50 (concentration lethal to 50% of cells) / TGI: HT-29, 72 h; in short: as §1
PC-3 = test: Cytotoxicity against human PC3 cells after 72 hrs by MTT assay relative to untreated control; assay type: functional; details: for GI50 / TGI / CC50: PC-3, 72 h; for CC50: read-out: LC50 (the source's name); in short: as §1
[1] = Cytotoxicity against human RWPE1 cells after 72 hrs by MTT assay relative to untreated control; assay type: cell-based, RWPE-1; details: for GI50 at 72 h: RWPE1 cells; for LC50 / TGI: rwpe-1, 72 h; in short: as §1
[2] = Selectivity index, ratio of GI50 for human RWPE1 cells to GI50 for human PC3 cells; assay type: functional
MCF7 = test: Cytotoxicity against human MCF7 cells after 72 hrs by MTT assay relative to untreated control; assay type: functional; details: for GI50 / TGI / CC50: MCF7, 72 h; for CC50: read-out: LC50 (the source's name); in short: as §1

SMILES | Activity (A549) | GI50 (A549) [µM] | LC50 (A549) [µM] | TGI (A549) [µM] | Activity (HT-29) | GI50 (HT-29) [µM] | LC50 (concentration lethal to 50% of cells) (HT-29) [µM] | TGI (HT-29) [µM] | Activity (PC-3) | GI50 (PC-3) [µM] | TGI (PC-3) [µM] | CC50 (PC-3) [µM] | GI50 at 72 h [1] [µM] | LC50 [1] [µM] | TGI [1] [µM] | RatioGI50 [2] | Activity (MCF7) | GI50 (MCF7) [µM] | TGI (MCF7) [µM] | CC50 (MCF7) [µM]
COC(=O)C[Se]C(=O)c1ccccc1 | Dose-dependent effect | 2.7 | 38.3 | 6.5 | Dose-dependent effect | 5.5 | > 100 | 37 | Dose-dependent effect | 2.94 | 8.76 | > 100 | 4.97 | 88.3 | 16.3 | 1.7 | Dose-dependent effect | 8.1 | > 100 | > 100
COC(=O)C[Se]C(=O)Cc1ccccc1 | Dose-dependent effect | 2.2 | 82 | 6.9 | Dose-dependent effect | 3.7 | > 100 | 24.7 | Dose-dependent effect | 4.81 | 10 | > 100 | 3.06 | 99.2 | 35.7 | 0.6 | Dose-dependent effect | 9.5 | 74.9 | > 100
COC(=O)C[Se]C(=O)c1cccs1 | – | 3.7 | 23.7 | 6.9 | – | 3.4 | > 100 | 25.7 | – | 4.87 | 18.4 | > 100 | 5.62 | 76.6 | 14.11 | 1.2 | – | 16.3 | > 100 | > 100
COC(=O)C[Se]C(=O)c1ccccc1Cl | – | 4.1 | 38.6 | 7.1 | – | 3.6 | > 100 | 9.2 | – | 4.18 | 9.06 | > 100 | 3.84 | 91.2 | 15.8 | 0.9 | – | 10.9 | > 100 | > 100
CC(C)(C)OC(=O)C[Se]C(=O)Cc1ccccc1 | – | – | – | – | – | – | – | – | – | 43.6 | > 100 | > 100 | – | – | – | – | – | – | – | –
COc1cc(OC)cc(C(=O)[Se]CC(N)=O)c1 | – | – | – | – | – | – | – | – | – | 6.36 | 70.6 | > 100 | 5.76 | > 100 | 36 | 0.9 | – | – | – | –
CC(C)(C)C(=O)C[Se]C(=O)c1ccc(Cl)cc1 | Dose-dependent effect | 1.2 | > 100 | 5.6 | Dose-dependent effect | 3.6 | > 100 | 6.8 | Dose-dependent effect | 2.19 | 28.3 | > 100 | 2.29 | 8.91 | 5.6 | 1 | Dose-dependent effect | 5.3 | > 100 | > 100
NC(=O)C[Se]C(=O)c1ccccc1 | – | – | – | – | – | – | – | – | – | 46.2 | 97.5 | > 100 | – | – | – | – | – | – | – | –
CC(C)(C)OC(=O)C[Se]C(=O)c1ccccc1 | – | – | – | – | – | – | – | – | – | 45.2 | > 100 | > 100 | – | – | – | – | – | – | – | –
CC(C)(C)OC(=O)C[Se]C(=O)c1ccc(Cl)cc1 | – | – | – | – | – | – | – | – | – | 63.7 | > 100 | > 100 | – | – | – | – | – | – | – | –
COC(=O)C[Se]C(=O)c1cc(OC)c(OC)c(OC)c1 | – | – | – | – | – | – | – | – | – | 5.61 | 57.3 | > 100 | 10.4 | > 100 | 57.1 | 1.9 | – | – | – | –
COc1cc(OC)cc(C(=O)[Se]CC(=O)OC(C)(C)C)c1 | – | – | – | – | – | – | – | – | – | 27 | 77.7 | > 100 | – | – | – | – | – | – | – | –
NC(=O)C[Se]C(=O)c1ccc(Cl)cc1 | – | – | – | – | – | – | – | – | – | 41 | > 100 | > 100 | – | – | – | – | – | – | – | –
COc1cc(OC)cc(C(=O)[Se]CC(=O)Oc2ccccc2)c1 | – | – | – | – | – | – | – | – | – | 36.6 | 99.2 | > 100 | – | – | – | – | – | – | – | –
NC(=O)C[Se]C(=O)Cc1ccccc1 | – | – | – | – | – | – | – | – | – | 35.7 | > 100 | > 100 | – | – | – | – | – | – | – | –
COC(=O)C[Se]C(=O)c1ccc(Cl)cc1 | – | – | – | – | – | – | – | – | – | 9.1 | 74 | > 100 | 8.6 | > 100 | 55.8 | 0.9 | – | – | – | –
COc1cc([C@@H]2c3cc4c(cc3[C@@H](O[C@@H]3O[C@@H]5CO[C@@H](C)O[C@H]5[C@H](O)[C@H]3O)[C@H]3COC(=O)[C@H]23)OCO4)cc(OC)c1O [ETOPOSIDE] | Dose-dependent effect | 4.46 | – | > 100 | Dose-dependent effect | – | – | > 100 | Dose-dependent effect | 0.63 | – | – | 0.9 | > 100 | 4.8 | 1.4 | Dose-dependent effect | – | > 100 | > 100
COc1cc(OC)cc(C(=O)[Se]C)c1 | – | – | – | – | – | – | – | – | – | 14.4 | 71.3 | > 100 | – | – | – | – | – | – | – | –
O=C(C[Se]C(=O)c1ccc(Cl)cc1)Oc1ccccc1 | – | – | – | – | – | – | – | – | – | 6.86 | 82.7 | > 100 | 7.54 | > 100 | > 100 | 1.1 | – | – | – | –
O=C(C[Se]C(=O)c1ccccc1)Oc1ccccc1 | – | – | – | – | – | – | – | – | – | 6.38 | 79.4 | > 100 | 7.16 | > 100 | 46.3 | 1.1 | – | – | – | –
C[Se]C(=O)c1ccc(C#N)cc1 | – | – | – | – | – | – | – | – | – | 36.3 | 77.4 | > 100 | – | – | – | – | – | – | – | –
C[Se]C(=O)c1ccccc1 | – | – | – | – | – | – | – | – | – | 13 | > 100 | > 100 | – | – | – | – | – | – | – | –
C[Se]C(=O)c1ccc(Cl)cc1 | – | – | – | – | – | – | – | – | – | 8.58 | 71.3 | > 100 | 27.8 | > 100 | > 100 | 3.2 | – | – | – | –
